In the RNAGym collection of RNA variant scans (doi:10.1126/science.aae0568):
This sample holds only a part of the variants without activity.

B1: tRNA (parent)
chain: GUUCCGUUGGCGUAAUGGUAACGCGUCUCCCUCCUAAGGAGAAGACUGCGGGUUCGAGUCCCGUACGGAACG

Variants of: B1
Assay: yeast fitness relative to wild type (ratio to wild type); higher = fitter; tRNA-Arg(CCU), competitive growth, 37 C, YPD
Outline: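 Changes in genotype frequencies gave Darwinian fitness relative to wild type. Frequencies were read by 100-nucleotide paired-end sequencing of gene amplicons before and after pooled Saccharomyces cerevisiae strains, carrying tRNA-Arg(CCU) gene variants at the native locus, were competed in YPD at 37°C for 24 hours in six replicates. A genotype was kept only with ≥ 100 starting reads, and estimates < 0.5 were set to 0.5.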

Variant	yeast fitness
C27U A43G	0.898
C4U G9A A57G	0.61
A21C G48C G56C	≤ 0.5
C33A U35A G68C	≤ 0.5
U3G C33A G52A	0.651
U16A C30U A40C G48C G67C	≤ 0.5
A15G C29A C34G U59A C62U	≤ 0.5
C11A U32C G67A	0.606
U28A G56A	0.796
C4U C34U G68C	≤ 0.5
U3C G38C A57U A70G	0.622
A21C C55A	0.605
A21C C55U	0.712
C31G A37U G56C	≤ 0.5
G63C A70C	0.744
C29G C55U U59G	≤ 0.5
G10C C27U C66G	≤ 0.5
U8A A70C	0.776
C34U A43G A69C	0.553
A15G C30G A37C A65U C66G	≤ 0.5
C4G U7G G10C C24U C29A A45U C46G U47A G50A U64G	≤ 0.5
U3C C46U A69U	0.789
A21G C22U C66U G68C	≤ 0.5
U3C C27A C31G	0.604

Variant	yeast fitness
G18C G68A	0.619
C4U C31G A65U G67C	≤ 0.5
C24G G39C C61U	≤ 0.5
G23C C62G C66A	≤ 0.5
G52A G56U A70U	≤ 0.5
G9C U26G U32A A57U	0.633
C30A C61A A65G C66G A70G	≤ 0.5
C33U G41C G68C A69U	≤ 0.5
C27G C31U C60A	0.602
C30A A45U C49A G63U A70U	0.523
G18A C29G A37G C60A C62G	0.728
G18A G44A U54C G58A G67U	≤ 0.5
A36G A42C G67C A69C	0.559
C11U C49U C61A	0.555
U2A G9C A14C C34U A65U	≤ 0.5
U19A U59A C62A	≤ 0.5
C31U C49G C60A	≤ 0.5
U7A U13A G23A	≤ 0.5
A20C C22U A40U	≤ 0.5
A15C C30G	0.541
C4A U28C G56A C61U	≤ 0.5
C33U C60G	0.607
C31U A43G C66U	0.724
G9A U28A A65U	≤ 0.5

Variant	yeast fitness
C5G C31U G58C C62A	≤ 0.5
A37C C66G	0.586
U2A A21U G50A	≤ 0.5
C22G U28C C31G	0.6
G17A A40U G58C	0.672
U16C U35A C61A A70U	0.532
C11G C22U C30A	≤ 0.5
G12A A40C A69C	0.757
C11U U16A C29A A45U	0.605
G12A A15G A65G	0.541
G6A A20G A37G G50A	≤ 0.5
C30U G51C G58A	≤ 0.5
C4A A20C A42C U54C	≤ 0.5
U13C G48C G50A	≤ 0.5
G6A A36U C61G	0.646
C5A A15U A21U U32C	≤ 0.5
U8C C22A A36C G63C G67A	≤ 0.5
C5A U26A C31A C49U	≤ 0.5
U13A U26G C29U	≤ 0.5
U7C C22U U53A	0.71
G51A C66A	0.555
C4U A21C C22A C60U	≤ 0.5
U2G C4U U7G C11G A15C G18A C55U	0.75
U13G C24A A45G C55G	0.622

Variant	yeast fitness
A21U A36G U47C U59A	0.729
C33U A37U C61U	≤ 0.5
G6C A42C C62G	≤ 0.5
U19C C34U G52A U59A	0.669
C5U G56C A57U	≤ 0.5
A14U A40U A69U	0.592
U19A A42U	0.949
A14C A20U C30A C31A G52A G68U	0.551
C4G C11G C55U A70G	≤ 0.5
C4U G10A C24U C46G G58A	≤ 0.5
U32A G50A	0.783
U2C G25C	0.953
U3C U16G A21C G25C A37C A40U	≤ 0.5
U3C U8C G9A A69U	0.564
A15G C31U U35C	0.609
U3A A14U C62U	0.79
A20G G50U	0.831
C24U A37C G58A	0.513
U16C C34G G38C C62G A69C	≤ 0.5
C34G C49G C61U A69G	0.567
C24G C30U A40G G44A U47C G51C	≤ 0.5
C4G A45U C49U A65U	≤ 0.5
C27G G48A G67C A69U	0.525
C22G C27G C33U G39A G41A	≤ 0.5

Variant	yeast fitness
C11U A40U C66G	≤ 0.5
C11U C22G G58A C61U	0.608
C5G C55G U59C C60U G67U	≤ 0.5
U13C C30A	0.825
C11A A21C U64A	0.688
A40G G51C	0.664
U19G A42U C46U	0.569
U7A A37G A40G A69U	≤ 0.5
G23A U28C C30A	≤ 0.5
U2A G6A C11U C31G G51A G67A	≤ 0.5
C5U A20G A43G A65U	≤ 0.5
U2A C5G A37U C49U C61U	≤ 0.5
C29A C62A	0.581
C5G G10C G67A	≤ 0.5
A21G C22A C55A G67C	≤ 0.5
U13G U19G	1.05
G18C U26C C29G C31G C33U C46A A69C	≤ 0.5
U3C G9C C11U C30G A43C U64C	≤ 0.5
U28G C30G U53A C61U	≤ 0.5
C5U G9C U64A	0.577
U8C U16C U53G G56C C60A	≤ 0.5
A14G C30U A42G A57U	≤ 0.5
C5G A37C G38A C60G	≤ 0.5
C5U A43G C62A	0.588

Variant	yeast fitness
G12A C62U	0.815
C5U C22U C33U A37G	≤ 0.5
C31A G44C A65G	0.553
C11U C34G G38C C61U	≤ 0.5
C11U A40G G67C A69U	0.574
A14U C24U G48C	≤ 0.5
C5A G18A A69U	≤ 0.5
U28A C62U	0.86
C31G C49U G50C A69U	≤ 0.5
C49U G56C A70C	≤ 0.5
U3G U8A C31A C55U	≤ 0.5
A37U A45C	0.64
A20G G38A U47C	0.685
C33A A45G C49U A70U	≤ 0.5
G10A C55A	0.67
A40C A65C	0.825
C5G C31U G63A	0.683
C31U C33A C46A	0.596
A21C G51C	0.528
U2G A40C G68C	0.54
C11G C24U C49A	0.547
C5A C55U G63A G67C	≤ 0.5
C24G C31G A45G C60G	≤ 0.5
G17A U35G U59C	≤ 0.5

Variant	yeast fitness
G6C C30A	0.763
A20C C46U G50A G67C A70U	≤ 0.5
U8A A14G G39C	≤ 0.5
U2C A14G C46U C60A	≤ 0.5
G10C C33A A45C C55U	≤ 0.5
G9C U13A G25A A40C A57C C61A	≤ 0.5
U3A C22U	0.738
U2A C5A C46U G50C	≤ 0.5
G12C A45U	0.978
C11G G17A C22U C27U A57C	≤ 0.5
A15G A65U	0.841
C4G A14U C30U G48C	≤ 0.5
A14U C30A A43C G63A	≤ 0.5
C4G C30G G58A	≤ 0.5
C5U A37C	0.764
C5U U13A G58C	0.63
C4G G10C G12C A21C G48C A57G	0.527
U35A C60G C62G	≤ 0.5
G12A C66A	0.654
C4G C24G C30U C46G	≤ 0.5
G9A C49U A69C	0.85
G10C C31U A57C C62A A70U	≤ 0.5
G23C G48C A69U	≤ 0.5
